Measurements as given in ChEMBL document CHEMBL4339190, “2,6-Disubstituted imidazo[2,1-b][1,3,4]thiadiazole derivatives as potent staphylococcal biofilm inhibitors” (Eur J Med Chem, 2019).
Active and inactive are the calls of the source. The rule behind the calls is not given here.

What was measured:
Staphylococcus aureus [1] = assay: Antimicrobial activity against Staphylococcus aureus ATCC 25923 assessed as growth inhibition of planktonic forms incubated for 24 hrs; assay type: organism-based; conditions: in vitro
In short: (§1)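 Broth microdilution in tryptic soy broth. Two-fold series 100 to 0.75 μg/mL made from a 1 mg/mL stock in 0.9% NaCl. Inoculum ~10⁶ cfu/mL taken from a 24 h culture, 37 °C 24 h.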

Staphylococcus aureus [2] = assay: Antimicrobial activity against Staphylococcus aureus ATCC 6538 assessed as growth inhibition of planktonic forms incubated for 24 hrs; assay type: organism-based; conditions: in vitro; in short: as §1
[3] = test system: Staphylococcus epidermidis; assay: Antimicrobial activity against Staphylococcus epidermidis ATCC 12228 assessed as growth inhibition of planktonic forms incubated for 24 hrs; assay type: organism-based; conditions: in vitro; in short: as §1
Pseudomonas aeruginosa [4] = assay: Antimicrobial activity against Pseudomonas aeruginosa ATCC 15442 assessed as growth inhibition of planktonic forms incubated for 24 hrs; assay type: organism-based; conditions: in vitro; in short: as §1
Escherichia coli [5] = assay: Antimicrobial activity against Escherichia coli ATCC 25922 assessed as growth inhibition of planktonic forms incubated for 24 hrs; assay type: organism-based; conditions: in vitro; in short: as §1
Staphylococcus aureus [6] = assay: Antibiofilm activity against Staphylococcus aureus ATCC 25923 incubated for 24 hrs by crystal violet-staining based assay; assay type: functional
In short: (§2)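 Biofilm prevention: 0.5 McFarland inoculum (2.5 µL) in 100 µL TSB with 2% w/v glucose, compound present from the start over 100–0.1 µg/mL, 37 °C 24 h. Washed with PBS, stained 0.1% w/v crystal violet 30 min, eluted with 33% v/v acetic acid, read at 570 nm. BIC50 (50% inhibition versus untreated control) derived by linear regression; triplicate, repeated at least twice.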

Staphylococcus aureus [7] = assay: Antibiofilm activity against Staphylococcus aureus ATCC 6538 incubated for 24 hrs by crystal violet-staining based assay; assay type: functional; in short: as §2
[8] = test system: Staphylococcus epidermidis; assay: Antibiofilm activity against Staphylococcus epidermidis ATCC 12228 incubated for 24 hrs by crystal violet-staining based assay; assay type: functional; in short: as §2
Pseudomonas aeruginosa [9] = assay: Antibiofilm activity against Pseudomonas aeruginosa ATCC 15442 incubated for 24 hrs by crystal violet-staining based assay; assay type: functional; in short: as §2
Escherichia coli [10] = assay: Antibiofilm activity against Escherichia coli ATCC 25922 incubated for 24 hrs by crystal violet-staining based assay; assay type: functional; in short: as §2
Pseudomonas aeruginosa [11] = assay: Antibiofilm activity against Pseudomonas aeruginosa ATCC 15442 assessed as inhibition of biofilm formation at 100 ug/ml incubated for 24 hrs by crystal violet-staining based assay; assay type: functional; conditions: ATCC 15442, 24 h
Escherichia coli [12] = assay: Antibiofilm activity against Escherichia coli ATCC 25922 assessed as inhibition of biofilm formation at 100 ug/ml incubated for 24 hrs by crystal violet-staining based assay; assay type: functional; conditions: ATCC 25922, 24 h

Row | SMILES | MIC (Staphylococcus aureus [1]) [µg/mL] | MIC (Staphylococcus aureus [2]) [µg/mL] | MIC [3] [µg/mL] | MIC (Pseudomonas aeruginosa [4]) [µg/mL] | MIC (Escherichia coli [5]) [µg/mL] | MBIC50 (Staphylococcus aureus [6]) | MBIC50 (Staphylococcus aureus [7]) | MBIC50 [8] | MBIC50 (Pseudomonas aeruginosa [9]) | MBIC50 (Escherichia coli [10]) | inhibition (Staphylococcus aureus [6]) | inhibition (Staphylococcus aureus [7]) | inhibition [8] | inhibition at 100 µg/mL (Pseudomonas aeruginosa [11]) [%] | inhibition at 100 µg/mL (Escherichia coli [12]) [%] | inhibition (Pseudomonas aeruginosa [9]) | inhibition (Escherichia coli [10])
1 | FC(F)(F)c1ccc(-c2cn3nc(-c4c[nH]c5ccccc45)sc3n2)cc1 | > 100 | > 100 | > 100 | > 100 | > 100 | inactive | inactive | inactive | inactive | inactive |  |  |  |  |  |  | 
2 | FC(F)(F)c1ccc(-c2cn3nc(-c4c[nH]c5ccc(Cl)cc45)sc3n2)cc1 | > 100 | > 100 | > 100 | > 100 | > 100 | 9.7 µM | 12.6 µM | 24.5 µM |  |  | Dose-dependent effect | Dose-dependent effect | Dose-dependent effect | < 15 | < 15 |  | 
3 | Br.Clc1ccc2[nH]cc(-c3nn4cc(-c5ccccc5)nc4s3)c2c1 | > 100 | > 100 | > 100 | > 100 | > 100 | inactive | inactive | inactive | inactive | inactive |  |  |  |  |  |  | 
4 | Br.Cn1cc(-c2nn3cc(-c4ccccc4)nc3s2)c2ccccc21 | > 100 | > 100 | > 100 | > 100 | > 100 | 23 µM | 18.9 µM | 47.9 µM |  |  | Dose-dependent effect | Dose-dependent effect | Dose-dependent effect | < 15 | < 15 |  | 
5 | Cn1cc(-c2nn3cc(-c4ccc(C(F)(F)F)cc4)nc3s2)c2ccccc21 | > 100 | > 100 | > 100 | > 100 | > 100 | inactive | inactive | inactive | inactive | inactive |  |  |  |  |  |  | 
6 | Br.COc1ccc(OC)c(-c2cn3nc(-c4c[nH]c5ccc(Br)cc45)sc3n2)c1 | > 100 | > 100 | > 100 | > 100 | > 100 | 26.4 µM | 16.5 µM | 36.1 µM |  |  | Dose-dependent effect | Dose-dependent effect | Dose-dependent effect | < 15 | < 15 |  | 
7 | Br.COc1cccc(-c2cn3nc(-c4c[nH]c5ccccc45)sc3n2)c1 | > 100 | > 100 | > 100 | > 100 | > 100 | 80.2 µM | 37 µM | 33.4 µM | 80.2 µM | 69.7 µM | Dose-dependent effect | Dose-dependent effect | Dose-dependent effect |  |  | Dose-dependent effect | Dose-dependent effect
8 | Br.Brc1ccc2[nH]cc(-c3nn4cc(-c5ccccc5)nc4s3)c2c1 | > 100 | > 100 | > 100 | > 100 | > 100 | inactive | inactive | inactive | inactive | inactive |  |  |  |  |  |  | 
